In ChEMBL document CHEMBL1143286, “Discovery of pentacyclic compounds as potent inhibitors of hepatitis C virus NS5B RNA polymerase” (Bioorg Med Chem Lett, 2009):

Experiments:
Hepatitis C virus [1] = test: Antiviral activity against HCV assessed as inhibition of viral subgenomic RNA replication in human HuH7 cells by replicon assay in presence of 50% normal human serum; assay type: functional, organism-based, Hepacivirus hominis, Huh-7
[2] = Inhibition of HCV BK NS5B polymerase deltaC21 mutant; assay type: single protein, NS5B polymerase (HCV isolate BK)
How it was run: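 Purified NS5B enzyme (BK strain, C-terminal 21-residue truncation) assayed for polymerase activity on heterogeneous template RNA, following a modified version of a previously published procedure.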

Hepatitis C virus [3] = test: Antiviral activity against HCV assessed as inhibition of viral subgenomic RNA replication in human HuH7 cells by replicon assay in presence of 10% fetal calf serum; assay type: functional, organism-based, Hepacivirus hominis; conditions: Huh-7
Hepatitis C virus [4] = test: Ratio of EC50 for HCV RNA replication in human HuH7 cells in presence of 50% normal human serum to EC50 for HCV RNA replication in human HuH7 cells in presence of 10% fetal calf serum; assay type: functional, Hepacivirus hominis, Huh-7
Plasma = test: Protein binding in human plasma; assay type: ADME, cell-free

CN(C)C(=O)Cn1c(-c2ccccc2)c(C2CCCCC2)c2ccc(C(=O)O)cc21
EC50 (Hepatitis C virus [1]; Hepatitis C virus, Huh-7): 9850 nM
IC50 [2]: 430 nM
EC50 (Hepatitis C virus [3]): 1540 nM

CN(C)CCN1CCn2c(c(C3CCCCC3)c3ccc(C(=O)O)cc32)-c2ccccc21
EC50 (Hepatitis C virus [1]; Hepatitis C virus, Huh-7): 360 nM
IC50 [2]: 28 nM
EC50 (Hepatitis C virus [3]): 130 nM

CN1CC[C@@H]2c3ccccc3-c3c(C4CCCCC4)c4ccc(C(=O)O)cc4n3C[C@@H]21
EC50 (Hepatitis C virus [1]; Hepatitis C virus, Huh-7): 3800 nM
IC50 [2]: 20 nM
Ratio EC50 (Hepatitis C virus [4]): 3
EC50 (Hepatitis C virus [3]): 1200 nM

CN(C)CC(=O)N1CC[C@H]2Cn3c(c(C4CCCCC4)c4ccc(C(=O)O)cc43)-c3ccccc3[C@@H]21
EC50 (Hepatitis C virus [1]; Hepatitis C virus, Huh-7): 210 nM
IC50 [2]: 31 nM
EC50 (Hepatitis C virus [3]): 170 nM

COc1ccc2c(c1)[C@H]1[C@@H](CCN1C(=O)CN(C)C)Cn1c-2c(C2CCCCC2)c2ccc(C(=O)O)cc21
EC50 (Hepatitis C virus [1]; Hepatitis C virus, Huh-7): 110 nM
IC50 [2]: 23 nM
EC50 (Hepatitis C virus [3]): 32 nM

O=C(O)c1ccc2c(C3CCCCC3)c3n(c2c1)C[C@@H]1CCN(CCN2CCCCC2)[C@H]1c1ccccc1-3
EC50 (Hepatitis C virus [1]; Hepatitis C virus, Huh-7): 220 nM
IC50 [2]: 11 nM
EC50 (Hepatitis C virus [3]): 40 nM
Activity (Plasma): 92%

CN(C)CCN1CCn2c(c(C3CCCCC3)c3ccc(C(=O)O)cc32)-c2ccccc2C1
EC50 (Hepatitis C virus [1]; Hepatitis C virus, Huh-7): 850 nM
IC50 [2]: 27 nM
EC50 (Hepatitis C virus [3]): 140 nM

COc1ccc2c(c1)[C@@H]1[C@@H](CCN1CCN(C)C)Cn1c-2c(C2CCCCC2)c2ccc(C(=O)O)cc21
EC50 (Hepatitis C virus [1]; Hepatitis C virus, Huh-7): 270 nM
IC50 [2]: 21 nM
EC50 (Hepatitis C virus [3]): 150 nM

CN(C)CCN1CC[C@H]2Cn3c(c(C4CCCCC4)c4ccc(C(=O)O)cc43)-c3ccccc3[C@@H]21
EC50 (Hepatitis C virus [1]; Hepatitis C virus, Huh-7): 98 nM
IC50 [2]: 20 nM
EC50 (Hepatitis C virus [3]): 32 nM
Activity (Plasma): 91.5%

O=C(O)c1ccc2c(C3CCCCC3)c3n(c2c1)C[C@@H]1CCN(CCCN2CCCCC2)[C@@H]1c1ccccc1-3
EC50 (Hepatitis C virus [1]; Hepatitis C virus, Huh-7): 110 nM
IC50 [2]: 11 nM
EC50 (Hepatitis C virus [3]): 53 nM

COc1ccc2c(c1)[C@H]1[C@@H](CCN1C(=O)OCCN(C)C)Cn1c-2c(C2CCCCC2)c2ccc(C(=O)O)cc21
EC50 (Hepatitis C virus [1]; Hepatitis C virus, Huh-7): 225 nM
IC50 [2]: 21 nM
EC50 (Hepatitis C virus [3]): 180 nM

CN1CC[C@H]2Cn3c(c(C4CCCCC4)c4ccc(C(=O)O)cc43)-c3ccccc3[C@H]21
EC50 (Hepatitis C virus [1]; Hepatitis C virus, Huh-7): 2540 nM
IC50 [2]: 140 nM
Ratio EC50 (Hepatitis C virus [4]): 3
EC50 (Hepatitis C virus [3]): 770 nM

CN1CC[C@H]2Cn3c(c(C4CCCCC4)c4ccc(C(=O)O)cc43)-c3ccccc3[C@@H]21
EC50 (Hepatitis C virus [1]; Hepatitis C virus, Huh-7): 700 nM
IC50 [2]: 40 nM
Ratio EC50 (Hepatitis C virus [4]): 1
EC50 (Hepatitis C virus [3]): 830 nM

CN(C)[C@H]1C[C@H]2Cn3c(c(C4CCCCC4)c4ccc(C(=O)O)cc43)-c3ccccc3[C@H]2C1
EC50 (Hepatitis C virus [1]; Hepatitis C virus, Huh-7): 890 nM
IC50 [2]: 30 nM
Ratio EC50 (Hepatitis C virus [4]): 7
EC50 (Hepatitis C virus [3]): 130 nM

CN(C)CCNC(=O)N1CC[C@H]2Cn3c(c(C4CCCCC4)c4ccc(C(=O)O)cc43)-c3ccccc3[C@@H]21
EC50 (Hepatitis C virus [1]; Hepatitis C virus, Huh-7): 480 nM
IC50 [2]: 24 nM
EC50 (Hepatitis C virus [3]): 630 nM

CN(C)C(=O)CN1CC[C@H]2Cn3c(c(C4CCCCC4)c4ccc(C(=O)O)cc43)-c3ccccc3[C@@H]21
EC50 (Hepatitis C virus [1]; Hepatitis C virus, Huh-7): 96 nM
IC50 [2]: 17 nM
EC50 (Hepatitis C virus [3]): 78 nM

COc1ccc2c(c1)[C@@H]1[C@H](CCN1CCN(C)C)Cn1c-2c(C2CCCCC2)c2ccc(C(=O)O)cc21
EC50 (Hepatitis C virus [1]; Hepatitis C virus, Huh-7): > 1000 nM
IC50 [2]: 312 nM
EC50 (Hepatitis C virus [3]): > 1000 nM

CN(C)CCCN1CC[C@H]2Cn3c(c(C4CCCCC4)c4ccc(C(=O)O)cc43)-c3ccccc3[C@@H]21
EC50 (Hepatitis C virus [1]; Hepatitis C virus, Huh-7): 80 nM
IC50 [2]: 24 nM
EC50 (Hepatitis C virus [3]): 58 nM

CN(C)CCN1CC[C@H]2Cn3c(c(C4CCCCC4)c4ccc(C(=O)O)cc43)-c3ccccc3[C@H]21
EC50 (Hepatitis C virus [1]; Hepatitis C virus, Huh-7): 620 nM
IC50 [2]: 30 nM
EC50 (Hepatitis C virus [3]): 260 nM

COc1ccc2c(c1)[C@H]1[C@@H](CCN1CCN(C)C)Cn1c-2c(C2CCCCC2)c2ccc(C(=O)O)cc21 (stereo in doubt; 8b)
EC50 (Hepatitis C virus [1]; Hepatitis C virus, Huh-7): 63 nM
IC50 [2]: 8 nM
Ratio EC50 (Hepatitis C virus [4]): 2.5
EC50 (Hepatitis C virus [3]): 25 nM

COc1ccc2c(c1)[C@H]1[C@@H](CCN1CCN(C)C)Cn1c-2c(C2CCCCC2)c2ccc(C(=O)O)cc21 (stereo in doubt; 11)
EC50 (Hepatitis C virus [1]; huh-7): 49 nM
IC50 [2]: 4 nM
